Results of several laboratories.
Compare with care: the assays were run in different laboratories.
Read-out: cell growth or viability

N.N.[Cl][Pt][Cl] — IC50 (M21; SRB; 48 h): 17000 nM
COc1ccc2c(c1)[nH]c1c(C)nccc12 — IC50 (BT-474; MTT; 72 h): 20200 nM
N.N.[Cl][Pt][Cl] — IC50 (B16-F10; MTT): 9380 nM
CC[C@H](Nc1nc(NCc2cnc(C)cc2C)c2ncn(C(C)C)c2n1)[C@@H](C)O — IC50 (MB002; 7 days): 277 nM
CC[C@H](C)[C@@H]([C@@H](CC(=O)N1CCC[C@H]1[C@H](OC)[C@@H](C)C(=O)N[C@H](C)[C@@H](O)c1ccccc1)OC)N(C)C(=O)[C@@H](NC(=O)[C@H](C(C)C)N(C)C(=O)OCc1ccc(NC(=O)[C@H](C)NC(=O)[C@@H](NC(=O)CCc2cn(CCOCCOCCOCCOCC(=O)NCc3ccc(CN4C(=O)[C@H]5CC(=O)N[C@H](C(=O)O)CC(=O)NCC(=O)N[C@@H](CCCNC(=N)N)C(=O)NC[C@H]4C(=O)N5)cc3)nn2)C(C)C)cc1)C(C)C — IC50 (M21; MTT; 72 h): 6.94 nM
N.N.[Cl][Pt][Cl] — IC50 (CCD 19Lu; 24 h): > 100000 nM
CC[C@@H]1C(=O)N(C)c2cnc(Nc3ccc(C(=O)NC4CCN(C)CC4)cc3OC)nc2N1C1CCCC1 — IC50 (MB002; 7 days): 3.4 nM
CN[C@@H]1C[C@H]2O[C@@](C)([C@@H]1OC)n1c3ccccc3c3c4c(c5c6ccccc6n2c5c31)C(=O)NC4 — Kb (KB 3-1; WST-1; 5 days): 4 nM
Cc1sc2c(c1C)C(c1ccc(Cl)cc1)=N[C@@H](CC(=O)Nc1ccc(O)cc1)c1nnc(C)n1-2 — IC50 (MB002; 7 days): 12.6 nM
CC[C@H](C)[C@@H]([C@@H](CC(=O)N1CCC[C@H]1[C@H](OC)[C@@H](C)C(=O)N[C@H](C)[C@@H](O)c1ccccc1)OC)N(C)C(=O)[C@@H](NC(=O)[C@H](C(C)C)N(C)C(=O)CCc1cn(CCOCCOCCOCCOCC(=O)NCc2ccc(CN3C(=O)[C@H]4CC(=O)N[C@H](C(=O)O)CC(=O)NCC(=O)N[C@@H](CCCNC(=N)N)C(=O)NC[C@H]3C(=O)N4)cc2)nn1)C(C)C — IC50 (M21; MTT; 72 h): 400 nM
